Test results from ChEMBL document CHEMBL1121519, “Basic antiinflammatory compounds. N,N',N''-Trisubstituted guanidines” (J Med Chem, 1980).

Columns and labels:
Rattus norvegicus [1] = assay: Total score is the sum of scores obtained in the adjuvant arthritis, acute toxicity, carrageenan edema, and prostaglandin synthetase assay; format: functional
[2] = molecular target: T1, Cyclooxygenase (Bos taurus) (UniProt O62664+O62698); assay: Inhibition of prostaglandin synthetase in bovine seminal vesicle microsomes using Beckman liquid scintillation counter at 10 e-5 M; details: Microsome
Rattus norvegicus [3] = assay: Tested for percent enhancement of carrageenan paw edema in rat, administered orally at a dose of one tenth of oral lethal dose in mice; format: functional
Method in brief: (§1)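 1 h later, 0.1 mL of 1% carrageenan was injected into the right hind-paw plantar tissue. Paw swelling was measured by mercury-displacement plethysmometry 3 h after carrageenan, compared with controls.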

[4] = Lethal dose in mice determined by Litchfield and Wilcoxon methods after peroral administration.; format: toxicity, organism-based; details: mouse, in vivo, po
Method in brief: (§2)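 Median lethal dose found after oral dosing of mice, four mice per dose level, and calculated by the Litchfield–Wilcoxon method.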

[5] = Toxic score (3) was measured as lethal dose in orally administered mice; format: toxicity, organism-based; details: mouse, in vivo, po
Method in brief: (§3)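 Score derived from mouse oral LD50 (Litchfield–Wilcoxon, four mice per dose), in mg/kg: >1000 = 3; 500-1000 = 2; <500 = 1.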

Rattus norvegicus [6] = organism: Rattus norvegicus; assay: Tested for inhibition in the rat paw injected with carrageenan.; format: functional; set-up: concentration or dose not given beside the values
Rattus norvegicus [7] = organism: Rattus norvegicus; assay: Tested for inhibition in the rat paw not injected with […].; format: functional; set-up: concentration or dose not given beside the values
Method in brief: (§4)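 Adjuvant-induced arthritis, female Lewis rats, six per group: M. butyricum in mineral oil (3 mg/mL, 0.1 mL) injected into right hind paw plantar tissue. Daily oral dosing from adjuvant day to day 28, 10 or 5 (mg/kg)/day according to mouse oral LD50 (≥1000 or <1000 mg/kg). Injected and noninjected paw swelling read by mercury-displacement plethysmometry on day 28.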

Rattus norvegicus [8] = organism: Rattus norvegicus; assay: Average percent inhibition (arthritis score=1) of the swelling of both injected and non injected paw was measured; […]; format: functional
Rattus norvegicus [9] = organism: Rattus norvegicus; assay: Average percent inhibition (arthritis score) of the swelling of both injected and non injected paw was measured; […]; format: functional
Rattus norvegicus [10] = assay: Percent inhibition of carrageenan paw edema in rat, administered orally at a dose of one tenth of oral lethal dose in mice; format: functional; method in brief: as §1
[11] = Tested for percent inhibition of carrageenan paw edema in rat, administered orally at a dose of one tenth of lethal dose; format: organism-based; details: in vivo, po; method in brief: as §1
Rattus norvegicus [12] = organism: Rattus norvegicus; assay: Average percent inhibition (arthritis score=3) of the swelling of both injected and non injected paw was measured; format: functional
Method in brief: (§5)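 Adjuvant arthritis in inbred female Lewis rats, groups of six, acclimatized 2 weeks. Arthritis induced by injecting 0.1 mL M. butyricum in mineral oil (3 mg/mL) into right hind paw plantar tissue. Oral dosing daily from adjuvant day to day 28: 10 (mg/kg)/day if mouse oral LD50 ≥1000 mg/kg, else 5 (mg/kg)/day. Swelling of injected and noninjected paws measured day 28 by mercury-displacement plethysmometry; mean percent inhibition scored 0–3.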

[13] = Toxic score (1) was measured as lethal dose in orally administered mice; format: toxicity, organism-based; details: in vivo, po; method in brief: as §3
Rattus norvegicus [14] = assay: Tested for inhibition at the dose of 5(mg/kg)/day in the rat paw not injected with carrageenan.; format: functional; details: in the assay text read “adjuvant” for “carrageenan”; method in brief: as §4
Rattus norvegicus [15] = organism: Rattus norvegicus; assay: Average percent inhibition (arthritis score)of the swelling of both injected and non injected paw was measured; format: functional; method in brief: as §5
[16] = molecular target: T1, Cyclooxygenase (Bos taurus); assay: Tested for Prostaglandin Synthetase inhibition in Bovine seminal vesicle microsomes using Beckman liquid scintillation counter at 10 e-5 M; details: Microsome
Rattus norvegicus [17] = organism: Rattus norvegicus; assay: Average percent inhibition (arthritis score=1) of the swelling of both injected and non injected paw was measured;values ranges from: […]-[…]; format: functional
[18] = Lethal dose in rats(peroral administration); format: toxicity, organism-based; details: rat, in vivo, po
Rattus norvegicus [19] = assay: Minimum effective dose against adjuvant arthritis on prophylactic dosing (peroral administration); format: functional; details: po, read-out: MED
Method in brief: (§6)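 Female Lewis rats given adjuvant arthritis by plantar M. butyricum in mineral oil. Oral daily dosing either from adjuvant day to day 28 (continuous), day 16 to day 28 (therapeutic), or day 5 pre- to day 5 postadjuvant (prophylactic). MED: lowest dose producing significant (p < 0.05) inhibition of noninjected paw swelling on day 28, by plethysmometry.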

[20] = Inhibitory concentration against PG synthetase; format: functional
Rattus norvegicus [21] = assay: Effective dose against nystatin edema(peroral administration); format: functional; details: po
Rattus norvegicus [22] = organism: Rattus norvegicus; assay: Minimum effective dose is the lowest dose preventing any futher increase in body temperature; format: functional; details: read-out: MED
Method in brief: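 Antipyretic test, oral dosing; MED defined as the lowest dose preventing any further increase of body temperature.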

Rattus norvegicus [23] = assay: Effective dose against carrageenan edema(peroral administration); format: functional; details: po
Method in brief: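 Sprague-Dawley rats fasted 18 h, dosed orally in 0.5% carboxymethylcellulose suspension 1 h before 0.1 mL of 1% carrageenan into right hind paw plantar tissue. Paw swelling in treated versus control rats measured 3 h post-carrageenan by mercury-displacement plethysmometry; ED50 given in mg/kg po.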

Rattus norvegicus [24] = assay: Effective dose against gastroulcerogenic activity (peroral administration); format: functional; details: po
Method in brief: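 Groups of six Sprague-Dawley rats given oral doses once daily for 3 days; inner stomach surface examined for lesions 24 h after last dose. ED50 is the dose giving macroscopically visible lesions in 50% of rats.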

[25] = Lethal dose in mice(peroral administration); format: toxicity, organism-based; details: mouse, in vivo, po; method in brief: as §2
Rattus norvegicus [26] = assay: Minimum effective dose against adjuvant arthritis on therapeutic dosing (peroral administration); format: functional; details: po, read-out: MED; method in brief: as §6
Rattus norvegicus [27] = assay: Minimum effective dose against adjuvant arthritis on administration); format: functional; details: read-out: MED; method in brief: as §6
Rattus norvegicus [28] = assay: Effective dose against analgesic activity (peroral administration); format: functional; details: po
Rattus norvegicus [29] = organism: Rattus norvegicus; assay: Tested for enhancement in the rat paw not injected with carrageenan.; format: functional
Rattus norvegicus [30] = organism: Rattus norvegicus; assay: Tested for enhancement in the rat paw injected with carrageenan.; format: functional
Rattus norvegicus [31] = organism: Rattus norvegicus; assay: Average percent inhibition of the swelling of both injected and non injected paw was measured; format: functional; method in brief: as §5
[32] = Toxic score was measured as lethal dose in orally administered mice;Values ranges from: 500-1000; format: toxicity, organism-based; details: mouse, in vivo, po; method in brief: as §3
Rattus norvegicus [33] = organism: Rattus norvegicus; assay: Average percent inhibition (arthritis score=0) of the swelling of both injected and non injected paw was measured; format: functional; method in brief: as §5
Rattus norvegicus [34] = organism: Rattus norvegicus; assay: Average percent inhibition (arthritis score=2) of the swelling of both injected and non injected paw was measured;values ranges from: […]-[…]; format: functional
Rattus norvegicus [35] = assay: Tested for percent inhibition of carrageenan paw edema in rat, administered orally at a dose of one tenth of oral lethal dose in mice; format: functional
Method in brief: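 Sprague-Dawley rats fasted 18 h; compound suspended in 0.5% carboxymethylcellulose, given orally 1 h before 0.1 mL of 1% carrageenan suspension injected into the plantar tissue of the right hind paw. Paw swelling measured by mercury-displacement plethysmometry 3 h after carrageenan, treated versus controls. Mouse oral LD50 was from the Litchfield-Wilcoxon method with four mice per dose.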

Rattus norvegicus [36] = organism: Rattus norvegicus; assay: Average percent inhibition (arthritis score)of the swelling of both injected and non injected paw was measured; […]; format: functional

## CCOC(=O)c1csc(/N=C(\Nc2cc(C)nc3ccccc23)NC2CCCCC2)n1
Rattus norvegicus [1]
  Total score: 7
[2]
  inhibition: 89.8%
Rattus norvegicus [3]
  Enhancement: 1%
[4]
  LD50: > 1000 mg/kg
[5]
  LD50: > 1000 mg/kg
Rattus norvegicus [6]
  Inhibition: 4%
Rattus norvegicus [7]
  Inhibition: 24%
Rattus norvegicus [8]
  Inhibition: 29%

## Cc1cc(/N=C(\Nc2cc(C)nc3ccccc23)NC2CCCCC2)sn1
Rattus norvegicus [1]
  Total score: 9
[2]
  inhibition: 83.2%
Rattus norvegicus [9]
  Inhibition: 29%
[4]
  LD50: > 1000 mg/kg
[5]
  LD50: > 1000 mg/kg
Rattus norvegicus [6]
  Inhibition: 1%
Rattus norvegicus [7]
  Inhibition: 21%
Rattus norvegicus [10]
  Inhibition: 48%

## CCCCCC/N=C(\Nc1nccs1)Nc1cc(C)nc2ccccc12
[2]
  inhibition: -23.8%
[11]
  LD50: 8 mg/kg

## Cc1cc(N/C(=N\C(C)(C)C)Nc2nccs2)c2ccccc2n1
Rattus norvegicus [1]
  Total score: 8
Rattus norvegicus [12]
  Inhibition: >=50%
[13]
  LD50: < 500 mg/kg
[2]
  inhibition: 100%
[4]
  LD50: 200 mg/kg
Rattus norvegicus [14]
  Inhibition: 60%
Rattus norvegicus [10]
  Inhibition: 34%

## CCC(C)(C)/N=C(/Nc1nccs1)Nc1cc(C)nc2ccccc12
Rattus norvegicus [1]
  Total score: 9
Rattus norvegicus [15]
  Inhibition: >=50%
[13]
  LD50: < 500 mg/kg
[2]
  inhibition: 100%
[4]
  LD50: 400 mg/kg
Rattus norvegicus [6]
  Inhibition: 59%
Rattus norvegicus [7]
  Inhibition: 55%
Rattus norvegicus [10]
  Inhibition: 53%

## Cc1cc(N/C(=N/C2CCCCC2)NC2NC=CS2)c2ccccc2n1 (stereo not given)
[4]
  LD50: > 1000 mg/kg
[16]
  inhibition: 12.6%
Rattus norvegicus [10]
  Inhibition: 33%

## CCCC/N=C(/Nc1nccs1)Nc1cc(C)nc2ccccc12
Rattus norvegicus [1]
  Total score: 6
[2]
  inhibition: 0.6%
Rattus norvegicus [17]
  Inhibition: 29%
[4]
  LD50: 800 mg/kg
Rattus norvegicus [14]
  Inhibition: 34%
Rattus norvegicus [10]
  Inhibition: 89%

## Cc1cc(/N=C(\Nc2nccs2)NC2CCCCC2)c2ccccc2n1 [TIMEGADINE]
[18]
  LD50: 1220 mg/kg
Rattus norvegicus [1]
  Total score: 12
Rattus norvegicus [19]
  minimal effective dose: 10 mg/kg
[20]
  IC50: 2500 nM
Rattus norvegicus [12]
  Inhibition: >=50%
Rattus norvegicus [21]
  ED50: 26.5 mg/kg
[2]
  inhibition: 100%
Rattus norvegicus [22]
  minimal effective dose: 12.4 mg/kg
[4]
  LD50: > 1000 mg/kg
Rattus norvegicus [23]
  ED50: 29.6 mg/kg
[5]
  LD50: > 1000 mg/kg
Rattus norvegicus [6]
  Inhibition: 53%
Rattus norvegicus [24]
  ED50: 170 mg/kg
[25]
  LD50: > 1000 mg/kg
Rattus norvegicus [26]
  minimal effective dose: 10 mg/kg
Rattus norvegicus [7]
  Inhibition: 63%
Rattus norvegicus [27]
  minimal effective dose: 3 mg/kg
Rattus norvegicus [28]
  ED50: 68.5 mg/kg
Rattus norvegicus [10]
  Inhibition: 68%

## Cc1cc(N/C(=N/C2CCCCCCC2)Nc2nccs2)c2ccccc2n1
Rattus norvegicus [1]
  Total score: 9
[2]
  inhibition: 55.1%
[4]
  LD50: > 1000 mg/kg
[5]
  LD50: > 1000 mg/kg
Rattus norvegicus [6]
  Inhibition: 21%
Rattus norvegicus [29]
  Enhancement: 8%
Rattus norvegicus [8]
  Inhibition: 29%
Rattus norvegicus [10]
  Inhibition: 62%

## Cc1csc(/N=C(\Nc2cc(C)nc3ccccc23)NC2CCCCC2)n1
Rattus norvegicus [1]
  Total score: 7
Rattus norvegicus [30]
  Enhancement: 15%
[2]
  inhibition: 89.3%
[4]
  LD50: > 1000 mg/kg
[5]
  LD50: > 1000 mg/kg
Rattus norvegicus [31]
  Inhibition: <10%
Rattus norvegicus [29]
  Enhancement: 23%
Rattus norvegicus [10]
  Inhibition: 38%

## CCOc1cc(N/C(=N/C(C)(C)C)Nc2nccs2)c2ccccc2n1
Rattus norvegicus [1]
  Total score: 6
[2]
  inhibition: 88.9%
[32]
  LD50: 1000 mg/kg
[4]
  LD50: 800 mg/kg
Rattus norvegicus [6]
  Inhibition: 8%
Rattus norvegicus [33]
  Inhibition: <10%
Rattus norvegicus [7]
  Inhibition: 13%
Rattus norvegicus [10]
  Inhibition: 39%

## Cc1cc(N/C(=N\C2CC2)Nc2nccs2)c2ccccc2n1
Rattus norvegicus [1]
  Total score: 7
[2]
  inhibition: 15.8%
[4]
  LD50: 600 mg/kg
Rattus norvegicus [6]
  Inhibition: 53%
Rattus norvegicus [7]
  Inhibition: 30%
Rattus norvegicus [34]
  Inhibition: 49%
Rattus norvegicus [10]
  Inhibition: 65%

## COc1ccc2c(c1)c(CC(=O)O)c(C)n2C(=O)c1ccc(Cl)cc1 [INDOMETHACIN]
Rattus norvegicus [19]
  minimal effective dose: 2 mg/kg
Rattus norvegicus [35]
  LD50: 12 mg/kg
Rattus norvegicus [21]
  ED50: > 6 mg/kg
Rattus norvegicus [22]
  minimal effective dose: 1.6 mg/kg
[4]
  LD50: 24.3 mg/kg
Rattus norvegicus [23]
  ED50: 3.5 mg/kg
Rattus norvegicus [24]
  ED50: 4.6 mg/kg
Rattus norvegicus [26]
  minimal effective dose: < 1 mg/kg
Rattus norvegicus [27]
  minimal effective dose: 1 mg/kg
Rattus norvegicus [28]
  ED50: 6.5 mg/kg

## Cc1cc(N/C(=N/C(C)(C)C)Nc2nnc(C)s2)c2ccccc2n1
Rattus norvegicus [1]
  Total score: 9
[2]
  inhibition: 33%
[4]
  LD50: > 1000 mg/kg
Rattus norvegicus [36]
  Inhibition: 49%
[5]
  LD50: > 1000 mg/kg
Rattus norvegicus [6]
  Inhibition: 45%
Rattus norvegicus [7]
  Inhibition: 51%
Rattus norvegicus [10]
  Inhibition: 85%
